# Experimental data reported in ChEMBL document CHEMBL1122415, “Folate antagonists. 20. Synthesis and antitumor and antimalarial properties of trimetrexate and related 6-[(phenylamino)methyl]-2,4-quinazolinediamines” (1983).
# Where “and” joins values, the source holds several entries; their conditions need not be identical. Identical values can stand only once.
# Key:
# L1210 = test: Molar concentration required to reduce the number of L1210 cells by 50% after incubation for 2 days; type: functional, Mus musculus; conditions: read-out: ID50 (the source's name)
# Outline: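 L1210 leukemia cells in tissue culture exposed to drug for 2 days. ID50 is the molar concentration that reduces L1210 cell number by 50%. Mithramycin is the reference drug.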
# Mus musculus [1] = test: Antimalarial effect against trophozoite-induced Plasmodium berghei in mice (Mus musculus) after subcutaneous administration dose of 640 mg/kg; type: functional
# Plasmodium berghei [2] = test: Antimalarial effect against trophozoite-induced Plasmodium berghei in mice (Mus musculus) at 20 mg/kg subcutaneous dose; type: functional
# Plasmodium berghei [3] = test: Antimalarial effect against trophozoite-induced Plasmodium berghei in mice (Mus musculus) after subcutaneous dose of 160 mg/kg; type: functional; conditions: 160 mg/kg
# Plasmodium berghei [4] = test: Antimalarial effect against trophozoite-induced Plasmodium berghei in mice (Mus musculus) at 320 mg/kg subcutaneous dose; type: functional
# Plasmodium berghei [5] = test: Antimalarial effect against trophozoite-induced Plasmodium berghei in mice (Mus musculus) at 40 mg/kg subcutaneous dose; type: functional
# Plasmodium berghei [6] = test: Antimalarial effect against trophozoite-induced Plasmodium berghei in mice (Mus musculus) after subcutaneous dose of 10 mg/kg; type: functional
# Plasmodium berghei [7] = test: Antimalarial effect against trophozoite-induced Plasmodium berghei in mice (Mus musculus) at 80 mg/kg subcutaneous dose; type: functional
# Mus musculus [8] = organism: Mus musculus; test: Daily dose required for 90% parasitaemia in trophozoite induced Plasmodium berghei in 21 mice; type: functional
# Outline: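 Oral suppressive test in mice against a normal drug-sensitive P. berghei strain. Drug given continuously in the diet for six consecutive days, with doses as free base equivalent. SD90 is the daily dose (mg/kg) giving 90% suppression of parasitemia versus control mice, estimated graphically on semilog paper.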
# Plasmodium berghei [9] = test: Antimalarial effect against trophozoite-induced Plasmodium berghei in mice (Mus musculus) at 5 mg/kg subcutaneous dose; type: functional
# Mus musculus [10] = test: Antimalarial effect against trophozoite-induced Plasmodium berghei in mice (Mus musculus) after subcutaneous administration dose of 20 mg/kg; 2 survived after 60 days of postinfection; type: functional
# Mus musculus [11] = test: Antimalarial effect against trophozoite-induced Plasmodium berghei in mice (Mus musculus) after subcutaneous administration dose of 1.25 mg/kg; type: functional
# Mus musculus [12] = test: Antimalarial effect against trophozoite-induced Plasmodium berghei in mice (Mus musculus) after subcutaneous administration dose of 2.5 mg/kg; type: functional
# Mus musculus [13] = test: Antimalarial effect against trophozoite-induced Plasmodium berghei in mice (Mus musculus) after subcutaneous administration dose of 320 mg/kg; 1 survived after 60 days of post infection
# Mus musculus [14] = test: Antimalarial effect against trophozoite-induced Plasmodium berghei in mice (Mus musculus) after subcutaneous administration dose of 320 mg/kg; 3 survived after 60 days of postinfection; type: functional
# Mus musculus [15] = test: Antimalarial effect against trophozoite-induced Plasmodium berghei in mice (Mus musculus) after subcutaneous administration dose of 160 mg/kg; 3 survived after 60 days of postinfection; type: functional; conditions: 160 mg/kg
# Mus musculus [16] = test: Antimalarial effect against trophozoite-induced Plasmodium berghei in mice (Mus musculus) after subcutaneous administration dose of 80 mg/kg; 1 survived after 60 days of postinfection; type: functional
# Mus musculus [17] = test: Antimalarial effect against trophozoite-induced Plasmodium berghei in mice (Mus musculus) after subcutaneous administration dose of 80 mg/kg; 1 survived after 60 days; type: functional
# Mus musculus [18] = test: Antimalarial effect against trophozoite-induced Plasmodium berghei in mice (Mus musculus) after subcutaneous administration dose of 160 mg/kg; 4 survived after 60 days; type: functional
# Plasmodium berghei [19] = test: Change in mean survival time of Trophozoite-induced Plasmodium berghei infected mice (Mus musculus) after 160 mg/kg subcutaneous dose; 60 days survival; type: functional
# Mus musculus [20] = test: (§1) Antimalarial effect against trophozoite-induced Plasmodium berghei in mice (Mus musculus) after subcutaneous administration dose of 20 mg/kg; type: functional
# Mus musculus [21] = test: as §1; type: functional; remark: listed apart in the source
# Mus musculus [22] = test: Antimalarial effect against trophozoite-induced Plasmodium berghei in mice (Mus musculus) after subcutaneous administration dose of 10 mg/kg; type: functional; conditions: 10 mg/kg
# Mus musculus [23] = test: Antimalarial effect against trophozoite-induced Plasmodium berghei in mice (Mus musculus) after subcutaneous administration dose of 40 mg/kg; 2 survived after 60 days of postinfection; type: functional
# Mus musculus [24] = test: Antimalarial effect against trophozoite-induced Plasmodium berghei in mice (Mus musculus) after subcutaneous administration dose of 40 mg/kg; 1 survived after 60 days of postinfection; type: functional
smiles,measurement,setting,value
Nc1nc(N)c2cc(CN(C=O)c3ccc4cc(Cl)ccc4c3)ccc2n1,IC50,"L1210; Mus musculus, L1210, 48 h",250 nM
same,IC50,L1210,150 nM
same,Delta MST,Mus musculus [1],16.9 days
same,Delta MST,Plasmodium berghei [2]; 20 mg/kg,0.5 days and 0.3 days
same,Delta MST,Plasmodium berghei [3],10.9 days and 4.1 days
same,Delta MST,Plasmodium berghei [4]; 320 mg/kg,13.9 days and 13.7 days and 10.7 days
same,Delta MST,Plasmodium berghei [5]; 40 mg/kg,1.5 days and 0.5 days
CC(=O)O.Nc1nc(N)c2cc(CNc3cccc(Cl)c3)ccc2n1.O.O,Delta MST,Plasmodium berghei [6],0.3 days
same,Delta MST,Plasmodium berghei [7],3.3 days
same,IC50,"L1210; Mus musculus, L1210, 48 h",46 nM
same,IC50,L1210,70 nM
same,Delta MST,Mus musculus [1],9.9 days
same,Delta MST,Plasmodium berghei [2]; 20 mg/kg,0.7 days and 0.5 days
same,Delta MST,Plasmodium berghei [4]; 320 mg/kg,20.6 days and 16.4 days and 8.7 days
same,SD90,Mus musculus [8],8.5 mg/kg/day
same,Delta MST,Plasmodium berghei [5],1.7 days
Nc1nc(N)c2cc(N(Cc3ccc(Cl)c(Cl)c3)N=O)ccc2n1,Delta MST,Plasmodium berghei [6]; 10 mg/kg,7.5 days and 9.9 days
same,Delta MST,Plasmodium berghei [9],2.9 days
same,Delta MST,Mus musculus [10],20.9 days
CC(=O)O.Nc1nc(N)c2cc(CNc3ccc(Cl)c4ccccc34)ccc2n1.O,Delta MST,Plasmodium berghei [6]; 10 mg/kg,10.3 days and 10.5 days and 10.7 days
same,Delta MST,Mus musculus [11],1.7 days
same,IC50,"L1210; Mus musculus, L1210, 48 h",22 nM
same,IC50,L1210,13 nM
same,Delta MST,Mus musculus [12],5.5 days
same,Delta MST,Plasmodium berghei [9],9.9 days
same,Delta MST,Mus musculus [10]; 20 mg/kg,11.9 days and 12.6 days and 12.9 days
CC(=O)O.Nc1nc(N)c2cc(CNc3ccccc3Cl)ccc2n1.O,Delta MST,Plasmodium berghei [6],0.7 days
same,Delta MST,Plasmodium berghei [7],7.7 days
same,IC50,"L1210; Mus musculus, L1210, 48 h",93 nM
same,IC50,L1210,68 nM
same,Delta MST,Mus musculus [13],7.9 days
same,Delta MST,Plasmodium berghei [9],0.7 days
same,Delta MST,Plasmodium berghei [4]; 320 mg/kg,9.9 days and 8.4 days
same,SD90,Mus musculus [8],8 mg/kg/day
same,Delta MST,Plasmodium berghei [5]; 40 mg/kg,3.1 days and 1.3 days
same,Delta MST,Mus musculus [14],8.4 days
CC(=O)O.Nc1nc(N)c2cc(CNc3ccc(Cl)c(Cl)c3)ccc2n1.O.O,Delta MST,Plasmodium berghei [6],1.8 days
same,IC50,L1210,18 nM and 23 nM and 67 nM
same,Delta MST,Mus musculus [12]; 2.5 mg/kg,0.4 days and 0.2 days
same,Delta MST,Plasmodium berghei [2],5.8 days
same,Delta MST,Plasmodium berghei [3],18.8 days and 19.8 days
same,Delta MST,Mus musculus [15],11.8 days and 12.1 days
same,SD90,Mus musculus [8],0.92 mg/kg/day
same,Delta MST,Mus musculus [16],11.8 days
same,Delta MST,Plasmodium berghei [5]; 40 mg/kg,11.2 days and 5.8 days
Nc1nc(N)c2c(Cl)c(CN(N=O)c3ccc(Cl)c(Cl)c3)ccc2n1,Delta MST,Mus musculus [17],13.4 days
same,Delta MST,Plasmodium berghei [6],3.5 days
same,Delta MST,Plasmodium berghei [2]; 20 mg/kg,6.1 days and 6.3 days
same,Delta MST,Mus musculus [18],21.9 days
same,Delta MST,Plasmodium berghei [5],8.1 days
CC(=O)O.Nc1nc(N)c2cc(CNc3ccc(Cl)c(C(F)(F)F)c3)ccc2n1.O.O,Delta MST,Plasmodium berghei [6]; 10 mg/kg,4.9 days and 2.7 days
same,Delta MST,Plasmodium berghei [7]; 80 mg/kg,27.2 days and 10.3 days
same,Delta MST,Plasmodium berghei [2],5.1 days
same,Delta MST,Plasmodium berghei [4],29.9 days
same,Delta MST,Plasmodium berghei [19],23.9 days
same,Delta MST,Plasmodium berghei [5]; 40 mg/kg,10.5 days and 4.9 days
CC(=O)O.Nc1nc(N)c2c(Cl)c(CNc3ccc(Cl)c(Cl)c3)ccc2n1.O,Delta MST,Mus musculus [11],2.9 days
same,Delta MST,Plasmodium berghei [9],4.3 days
CC(=O)O.Nc1nc(N)c2c(Cl)c(CNc3ccc(Cl)cc3)ccc2n1.O,Delta MST,Mus musculus [20],16.9 days and 17.4 days
same,Delta MST,Mus musculus [21],16.9 days
same,Delta MST,Mus musculus [12],2.7 days
same,Delta MST,Mus musculus [22],6.9 days and 6.1 days
CC(=O)O.Nc1nc(N)c2cc(CNc3ccc4cc(Cl)ccc4c3)ccc2n1.O.O,Delta MST,Plasmodium berghei [6],3.3 days
same,IC50,"L1210; Mus musculus, L1210, 48 h",140 nM
same,IC50,L1210,260 nM
same,Delta MST,Plasmodium berghei [2]; 20 mg/kg,8.3 days and 8.5 days
same,Delta MST,Mus musculus [23],20.6 days and 20.7 days
CCc1nc(N)nc(N)c1-c1ccc(Cl)cc1 [PYRIMETHAMINE],Delta MST,Mus musculus [24],7.7 days and 6.1 days
same,Delta MST,Plasmodium berghei [6],5.3 days
same,Delta MST,Mus musculus [12],4.7 days
same,Delta MST,Plasmodium berghei [9],3.1 days
